Source: ChEMBL document CHEMBL4616650, “Spongian Diterpenoids Derived from the Antarctic Sponge Dendrilla antarctica Are Potent Inhibitors of the Leishmania Parasite” (J Nat Prod, 2020)
pIC50: −log10 of the molar value.

What was measured:
[1] = test system: Leishmania donovani; test: Antileishmanial activity against Leishmania donovani MHOM/SD/75/1246/130 amastigotes infected in mouse J774A.1 cells incubated for 72 hrs by DRAQ5 fluorescent probe based assay; type: functional, organism-based; settings: MHOM/SD/75/1246/130, J774.A1, 72 h
How it was run: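 Axenic amastigotes grown at 37 °C in RPMI 1640 pH 5.5 with HEPES, MES, hemin, xanthine, Tween-80, tryptone-peptone, 20% heat-inactivated FBS. 2000 J774A.1 macrophages per well infected at 10:1 parasites:cells, 24 h, 37 °C, 5% CO2; extracellular parasites washed off. Compounds from 10 μg/mL top, 1:2 serial dilutions, 72 h. Fixed 2% paraformaldehyde, DraQ5 5 μM nuclear stain; high-content imaging counts amastigotes per 500 macrophages; IC50 derived.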

[2] = test system: J774.A1; test: Cytotoxicity against mouse J774A.1 cells incubated for 72 hrs by CellTiter 96 AQueous One solution cell proliferation assay; type: cell-based; settings: J774.A1, 72 h
How it was run: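 J774A.1 macrophages in RPMI 1640 with 10% heat-inactivated FBS, pH 7.2. Seeded at 50 000 cells per well with six 2-fold dilutions, final 50 to 1.6 μg/mL, 72 h at 37 °C, 5% CO2. MTS reagent added for a further 4 h; absorbance read at 490 nm.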

[3] = Selectivity index, ratio of cytotoxicity against mouse J774A.1 cells to antileishmanial activity against Leishmania donovani MHOM/SD/75/1246/130 amastigotes infected in mouse J774A.1 cells; type: toxicity, cell-based; settings: read-out: Ratio IC50

Compound | pIC50 [1] | pIC50 [2] | selectivity ratio [3]
CO[C@@H]1O[C@@H](OC)c2c1ccc([C@@]1(C)CCCC(C)(C)C1)c2[C@@H](C)C(=O)O [MEMBRANOLIDE C] | 6.10 | < 3.88 | > 166
CO[C@H]1OC(=O)c2ccc([C@@]3(C)CCCC(C)(C)C3)c([C@@H](C)C(=O)O)c21 | 4.57 | 4.37 | –
CC(=O)O[C@@H]1O[C@H]2OCC3=C(C)[C@@H]([C@@]4(C)CCCC(C)(C)C4)CC[C@@H]1[C@H]32 | 4.95 | 4.13 | –
CO[C@H]1OC(=O)[C@H](C)c2c([C@@]3(C)CCCC(C)(C)C3)ccc(C=O)c21 | < 4.54 | 4.26 | –
C[C@H]1C(=O)O[C@@H](O)c2c(C=O)ccc([C@@]3(C)CCCC(C)(C)C3)c21 | 5.72 | < 3.82 | > 100
CO[C@H]1O[C@@H](OC)c2c1ccc([C@@]1(C)CCCC(C)(C)C1)c2[C@@H](C)C(=O)O [MEMBRANOLIDE D] | 5.18 | 4.02 | –
CCCCCCCCCCCCCCCCOP(=O)([O-])OCC[N+](C)(C)C [MILTEFOSINE] | 5.54 | < 3.92 | –
COC(=O)[C@H](C)c1c([C@@]2(C)CCCC(C)(C)C2)ccc2c1C(=O)OC2 | 5.01 | 4.11 | –
CC(=O)O[C@@H]1O[C@H]2OC(=O)[C@H](C)C3=C([C@@]4(C)CCCC(C)(C)C4)CC[C@@H]1[C@H]32 | 5.46 | < 3.88 | > 38
CO[C@H]1O[C@@H](OC(C)=O)c2ccc([C@@]3(C)CCCC(C)(C)C3)c([C@@H](C)C(=O)O)c21 | 4.92 | 4.20 | –
CC(=O)O[C@@H]1O[C@H]2OC(=O)[C@H](C)C3C([C@@]4(C)CCCC(C)(C)C4)=CC=C1C32 (stereo partly specified) | 5.51 | 4.91 | 4
CO[C@@H]1O[C@H](OC)c2c1ccc([C@@]1(C)CCCC(C)(C)C1)c2[C@@H](C)C(=O)O | 5.19 | < 3.88 | –
CO[C@H]1O[C@H](OC)c2c1ccc([C@@]1(C)CCCC(C)(C)C1)c2[C@@H](C)C(=O)O | 5.85 | < 3.88 | > 95
